Measured values reported in ChEMBL document CHEMBL2203147 (ACS Med Chem Lett, 2011).
Activity calls are given as the source filed them. No cut-off for these calls is given here.

Key:
[1] = species: Rattus norvegicus; test: Selectivity ratio of Ki for Sprague-Dawley rat dopamine D1-like receptor to Ki for Sprague-Dawley rat dopamine D3 receptor
[2] = Displacement of [3H]SCH 23390 from Sprague-Dawley rat dopamine D1-like receptor after 90 mins
[3] = target: D(3) dopamine receptor (Rattus norvegicus, UniProt P19020); test: Displacement of [3H]R(+)-7-OH-DPAT from Sprague-Dawley rat dopamine D3 receptor after 90 mins
[4] = target: D(2) dopamine receptor (Rattus norvegicus, UniProt P61169); test: Displacement of [3H]Spiperone from Sprague-Dawley rat dopamine D2-like receptor after 90 mins
[5] = species: Rattus norvegicus; test: Selectivity ratio of Ki for Sprague-Dawley rat dopamine D2-like receptor to Ki for Sprague-Dawley rat dopamine D3 receptor
[6] = species: Rattus norvegicus; conditions: Sprague-Dawley, 0.32 mg/kg
[7] = tested on: Rattus norvegicus; test: Induction of hypothermia in Sprague-Dawley rat at 10 mg/kg, sc after 60 mins; type: functional, organism-based; design: dose 10 mg/kg
In short: (§1)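 Readout is the change in core body temperature in rats after subcutaneous agonist dosing. Statistical significance was assessed at P < 0.05, 0.005 and 0.001.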

[8] = species: Rattus norvegicus; conditions: Sprague-Dawley, 10 mg/kg
[9] = tested on: Rattus norvegicus; test: Induction of yawning in sc dosed Sprague-Dawley rat after 60 mins; type: functional, organism-based
[10] = Aqueous solubility of the compound; type: physicochemical
[11] = tested on: Rattus norvegicus; test: Induction of yawning in Sprague-Dawley rat at 1 mg/kg, sc after 60 mins; type: functional, organism-based; design: dose 1 mg/kg
[12] = tested on: Rattus norvegicus; test: Induction of yawning in Sprague-Dawley rat at 0.1 to 10 mg/kg, sc after 60 mins; type: functional, organism-based
[13] = tested on: Rattus norvegicus; test: Induction of yawning in Sprague-Dawley rat at 1 mg/kg, sc pre-treated with 32 mg/kg D3 receptor antagonist SB-277011A measured 30 mins post dose; type: functional, organism-based
In short: (§2)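 The selective antagonist (D3: SB-277011A; D2: L-741,626) was given before the subcutaneous agonist dose. Yawning was then scored in rats.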

[14] = tested on: Rattus norvegicus; test: Induction of yawning in Sprague-Dawley rat at 0.01 mg/kg, sc after 60 mins; type: functional, organism-based; design: dose 0.01 mg/kg
[15] = target: D(3) dopamine receptor (Homo sapiens) (UniProt P35462); test: Agonist activity at human dopamine D3 receptor expressed in CHOp cells assessed as […] quinpirole-induced mitogenesis after 24 hrs relative to quinpirole; type: functional, cell-based
In short: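 Mitogenesis functional assay on cloned human D3 receptor expressed in CHO cells. Quinpirole serves as the standard D3 agonist control. Readouts are EC50 and maximal stimulation, expressed as a percentage of the quinpirole maximum.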

[16] = tested on: Rattus norvegicus; test: Induction of yawning in Sprague-Dawley rat at 10 mg/kg, sc pre-treated with 32 mg/kg D3 receptor antagonist SB-277011A measured 30 mins post dose; type: functional, organism-based; in short: as §2
[17] = species: Rattus norvegicus; conditions: Sprague-Dawley, 10 mg/kg; remark: listed apart in the source
[18] = tested on: Rattus norvegicus; test: Induction of yawning in Sprague-Dawley rat at 0.01 to 10 mg/kg, sc after 60 mins; type: functional, organism-based
[19] = tested on: Rattus norvegicus; test: Induction of hypothermia in Sprague-Dawley rat at 10 mg/kg, sc pre-treated with 1 mg/kg D2 receptor antagonist L-741,626 measured 30 mins post dose
[20] = tested on: Rattus norvegicus; test: Induction of yawning in Sprague-Dawley rat at 1 mg/kg, sc pre-treated with 1 mg/kg D2 receptor antagonist L-741,626 measured 30 mins post dose; type: functional, organism-based; in short: as §2
[21] = target: D(1A) dopamine receptor (Homo sapiens) (UniProt P21728); test: Displacement of [3H]SCH-23390 from human cloned dopamine D1 receptor expressed in LhD1 cells at 10000 nM after 60 mins by scintillation counter; type: cell-based
[22] = tested on: Rattus norvegicus; test: Induction of hypothermia in Sprague-Dawley rat at 3.2 mg/kg, sc after 60 mins; type: functional, organism-based; design: dose 3.2 mg/kg; in short: as §1
[23] = tested on: Rattus norvegicus; test: Induction of yawning in Sprague-Dawley rat at 10 mg/kg, sc pre-treated with 1 mg/kg D2 receptor antagonist L-741,626 measured 30 mins post dose; type: functional, organism-based; in short: as §2

Chain of D(3) dopamine receptor (P19020 whole entry): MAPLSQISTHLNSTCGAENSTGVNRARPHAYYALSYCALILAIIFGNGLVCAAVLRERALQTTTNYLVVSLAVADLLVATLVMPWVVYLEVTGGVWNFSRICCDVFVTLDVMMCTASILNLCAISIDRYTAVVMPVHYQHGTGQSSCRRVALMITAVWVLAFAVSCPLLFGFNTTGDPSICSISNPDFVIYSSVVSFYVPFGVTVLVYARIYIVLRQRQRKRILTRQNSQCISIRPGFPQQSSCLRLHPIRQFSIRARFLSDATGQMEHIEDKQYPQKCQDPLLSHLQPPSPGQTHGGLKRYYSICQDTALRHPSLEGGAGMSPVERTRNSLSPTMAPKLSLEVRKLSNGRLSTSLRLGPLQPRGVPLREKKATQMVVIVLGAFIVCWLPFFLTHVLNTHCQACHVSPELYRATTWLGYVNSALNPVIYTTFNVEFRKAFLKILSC
Chain of D(2) dopamine receptor (P61169 whole entry): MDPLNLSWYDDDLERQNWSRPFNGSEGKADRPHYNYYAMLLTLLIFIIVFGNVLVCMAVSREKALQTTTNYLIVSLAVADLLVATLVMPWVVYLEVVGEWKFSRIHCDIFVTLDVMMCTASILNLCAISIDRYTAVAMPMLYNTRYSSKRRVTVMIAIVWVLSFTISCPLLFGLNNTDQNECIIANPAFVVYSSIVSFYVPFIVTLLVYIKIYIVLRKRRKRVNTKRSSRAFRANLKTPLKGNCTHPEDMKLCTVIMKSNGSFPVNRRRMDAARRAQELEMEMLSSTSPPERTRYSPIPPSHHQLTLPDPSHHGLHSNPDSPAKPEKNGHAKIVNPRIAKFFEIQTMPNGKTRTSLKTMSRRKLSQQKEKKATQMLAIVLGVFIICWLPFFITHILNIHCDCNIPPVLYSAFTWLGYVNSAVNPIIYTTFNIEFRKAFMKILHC
Chain of D(3) dopamine receptor (Homo sapiens) (P35462 whole entry): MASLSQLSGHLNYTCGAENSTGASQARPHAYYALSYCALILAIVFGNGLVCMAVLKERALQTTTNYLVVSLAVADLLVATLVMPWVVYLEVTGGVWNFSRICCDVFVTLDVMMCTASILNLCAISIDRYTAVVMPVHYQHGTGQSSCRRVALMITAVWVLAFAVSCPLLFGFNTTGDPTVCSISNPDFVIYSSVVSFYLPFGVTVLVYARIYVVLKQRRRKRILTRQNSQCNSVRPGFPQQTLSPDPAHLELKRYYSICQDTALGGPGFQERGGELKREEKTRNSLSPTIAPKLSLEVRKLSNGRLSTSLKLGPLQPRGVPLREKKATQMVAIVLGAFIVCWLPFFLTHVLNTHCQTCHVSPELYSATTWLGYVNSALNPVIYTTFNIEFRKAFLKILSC
Chain of D(1A) dopamine receptor (Homo sapiens) (P21728 whole entry): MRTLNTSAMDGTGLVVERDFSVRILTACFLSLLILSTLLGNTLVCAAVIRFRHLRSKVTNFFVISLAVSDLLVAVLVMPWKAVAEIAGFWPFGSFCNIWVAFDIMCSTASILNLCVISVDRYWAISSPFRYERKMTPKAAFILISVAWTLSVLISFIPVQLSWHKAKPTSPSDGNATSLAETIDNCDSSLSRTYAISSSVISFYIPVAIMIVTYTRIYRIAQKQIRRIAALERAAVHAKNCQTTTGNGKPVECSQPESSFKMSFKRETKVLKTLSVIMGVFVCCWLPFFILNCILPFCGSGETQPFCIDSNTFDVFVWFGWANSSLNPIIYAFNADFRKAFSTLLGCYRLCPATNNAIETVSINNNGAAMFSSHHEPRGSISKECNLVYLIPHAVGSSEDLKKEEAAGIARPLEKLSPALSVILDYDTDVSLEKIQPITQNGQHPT

| solubility [10] [mg/mL] | Compound | Ratio Ki [1] | Ki [2] [nM] | Ki [3] [nM] | Ki [4] [nM] | Ratio Ki [5] | Activity [9] | other results |
| --- | --- | --- | --- | --- | --- | --- | --- | --- |
| – | CCCN(CC[C@H]1C[C@@H](NC(=O)c2ccc3ccccc3c2)C1)[C@H]1CCc2nc(N)sc2C1 | 8820 | 3060 | 0.35 | 564 | 1630 | – | – |
| – | CCCN(CC[C@]1(O)CC[C@@H](NC(=O)c2ccc3ccccc3c2)CC1)[C@H]1CCc2nc(N)sc2C1 | 7370 | 11600 | 1.6 | 1630 | 1040 | – | – |
| – | CCCN(CC[C@]1(O)CC[C@H](NC(=O)c2ccc3ccccc3c2)CC1)[C@H]1CCc2nc(N)sc2C1 | 15100 | 14100 | 0.93 | 3550 | 3820 | – | – |
| – | CCCN[C@H]1CCc2nc(N)sc2C1 [PRAMIPEXOLE] | – | > 10000 | 0.45 | – | – | Dose-dependent effect | deltaT [6]: 0.75 °C; Activity [7]: Active; inhibition [8]: Active |
| – | CCCN(CC[C@H]1C[C@H](NC(=O)c2ccc3ccccc3c2)C1)[C@H]1CCc2nc(N)sc2C1 | 14800 | 6120 | 0.41 | 584 | 1420 | – | – |
| > 100 | CCCN(CC[C@]1(O)C[C@@H](NC(=O)c2ccc3ccccc3c2)C1)[C@H]1CCc2nc(N)sc2C1.Cl | – | – | – | – | – | Dose-dependent effect | Activity [11]: Active; Activity [12]: Active |
| > 50 | CCCN(CC[C@H]1CC[C@H](NC(=O)/C=C/c2ccccc2)CC1)[C@H]1CCc2nc(N)sc2C1 | – | – | – | – | – | – | – |
| > 50 | CCCN(CC[C@H]1CC[C@H](NC(=O)c2ccc3ccccc3c2)CC1)[C@H]1CCc2nc(N)sc2C1 | – | > 5000 | – | – | – | – | – |

| Compound | solubility [10] [mg/mL] | Ratio Ki [1] | Ki [2] [nM] | Ki [3] [nM] | Ki [4] [nM] | Ratio Ki [5] | Activity [9] | other results |
| --- | --- | --- | --- | --- | --- | --- | --- | --- |
| CCCN(CC[C@]1(O)C[C@H](NC(=O)c2ccc3ccccc3c2)C1)[C@H]1CCc2nc(N)sc2C1.Cl | > 100 | – | – | – | – | – | Dose-dependent effect | Activity [13]: inactive; Activity [14]: Active; Activity [7]: Active; Emax [15]: 103%; Activity [16]: inactive; deltaT [17]: 0.75 °C; Activity [18]: Active; Activity [19]: Active; Activity [20]: Active; Activity [21]: inactive; Activity [22]: inactive; Activity [11]: Active; Activity [23]: Active |
